Experiment [1] is described as follows: Her2 expression decrease, cell viability multiplex – SKBR3 breast tumor cells, AlphaScreen, ATP viability, primary screen (AID 461;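 active = Her2 level under about 52% in both replicate screens, with viability over 70% of control, limit read from the data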;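 for Her2 level: lower value means less Her2 protein in the cells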;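 for viability: percent of carrier control wells set as 100% viability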). As to conditions: SKBR3 Her2 protein level, 18-24 h, measured here: SKBR3 viability, ATP luminescence, at 10 µM. In general terms: In Alpha technology, singlet oxygen from a donor bead excites a nearby acceptor bead.
The target of experiment [2] is Receptor tyrosine-protein kinase erbB-2 (Homo sapiens) (UniProt P04626). The experiment is described as above. As to conditions: 18-24 h, at 10 µM, stronger effect = lower value.
Receptor tyrosine-protein kinase erbB-2 (Homo sapiens), sequence (P04626 whole entry, looked up): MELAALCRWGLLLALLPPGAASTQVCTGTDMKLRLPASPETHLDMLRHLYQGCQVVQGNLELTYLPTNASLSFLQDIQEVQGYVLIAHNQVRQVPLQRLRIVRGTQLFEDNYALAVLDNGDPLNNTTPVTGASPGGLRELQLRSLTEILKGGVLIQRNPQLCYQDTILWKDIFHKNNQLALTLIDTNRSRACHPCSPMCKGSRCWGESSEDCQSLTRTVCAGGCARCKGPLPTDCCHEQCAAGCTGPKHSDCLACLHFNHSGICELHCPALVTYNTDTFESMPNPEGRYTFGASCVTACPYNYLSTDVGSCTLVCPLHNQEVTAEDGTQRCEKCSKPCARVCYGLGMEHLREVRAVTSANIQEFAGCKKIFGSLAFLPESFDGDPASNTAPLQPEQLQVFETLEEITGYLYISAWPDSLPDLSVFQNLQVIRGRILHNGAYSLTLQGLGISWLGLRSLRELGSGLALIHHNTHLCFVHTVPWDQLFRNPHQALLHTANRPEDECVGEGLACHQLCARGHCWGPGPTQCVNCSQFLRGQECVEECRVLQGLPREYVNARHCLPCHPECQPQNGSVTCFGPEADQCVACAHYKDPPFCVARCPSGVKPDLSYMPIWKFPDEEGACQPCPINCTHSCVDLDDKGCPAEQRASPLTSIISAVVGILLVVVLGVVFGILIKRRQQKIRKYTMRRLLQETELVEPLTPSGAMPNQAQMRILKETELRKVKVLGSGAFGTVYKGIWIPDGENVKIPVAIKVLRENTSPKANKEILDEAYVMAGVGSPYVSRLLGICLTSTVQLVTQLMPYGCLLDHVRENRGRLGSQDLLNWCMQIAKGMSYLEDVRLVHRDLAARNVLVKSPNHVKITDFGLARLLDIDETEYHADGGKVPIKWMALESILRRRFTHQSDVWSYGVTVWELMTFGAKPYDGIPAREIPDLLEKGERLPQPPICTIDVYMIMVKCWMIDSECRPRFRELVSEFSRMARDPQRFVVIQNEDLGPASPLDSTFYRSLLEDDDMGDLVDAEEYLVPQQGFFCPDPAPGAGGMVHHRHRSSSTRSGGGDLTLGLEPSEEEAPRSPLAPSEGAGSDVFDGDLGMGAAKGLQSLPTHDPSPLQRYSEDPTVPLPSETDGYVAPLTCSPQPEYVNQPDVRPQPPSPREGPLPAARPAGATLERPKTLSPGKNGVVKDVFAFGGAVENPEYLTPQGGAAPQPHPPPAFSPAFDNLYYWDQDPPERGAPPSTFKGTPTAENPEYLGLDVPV
Experiment [3] is described as follows: reduced viability of SK-BR-3 breast cancer cells – cell-based, 24 h, human, pilot screen (AID 572;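 active = viability at or below 10% of carrier control in both of two separate runs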;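 note: compound exposure lasted between 18 and 24 h rather than exactly 24 h; 100% = carrier-treated control wells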). The note with it: SK-BR-3 viability, CellTiter-Glo luminescence, at 10 µM, stronger effect = lower value. A general note: In ATP-based viability assays light output follows the ATP content of the culture.
Experiment [4] is described as follows: HUVEC growth inhibition – cell-based, human, primary screen (AID 575).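 Note: 100% = median of untreated cell wells with 0.1% DMSO on each plate.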 The note with it: HUVEC proliferation, CellTiter-Glo luminescence, 72 h; at 10 µM; stronger effect = lower value. Put shortly: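 Test system: primary human umbilical vein endothelial cells; medium: endothelial basal medium with 2% FBS plus growth supplements; dosing: 10 µM compound only; times: 72 h treatment at 37 °C; signal: CTG luminescence; read-out: % viability relative to median vehicle-well signal on each plate; control set: vehicle and MePR control wells; plate: 384-well, collagen-coated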

The nature of experiment [5]: H69AR cell proliferation blockers – human, duplicate replicates, primary screen (AID 580;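 active = viability at or under a set limit in both replicates, limit being median viability minus 3 SD, cut at about 48% in these data, passing the limit was not always enough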;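 note: 100% = mean luminescence of untreated wells and 0% = no signal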). The note with it: H69AR lung tumor cells viability, ATP luminescence, 72 h; at 10 µM; stronger effect = lower value.
Experiment [6] can be described thus: MRP1 drug-resistance reversers in H69AR cells – cell-based, doxorubicin co-treatment, pilot screen (AID 601;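 active = viability loss from added drug above about 55%, and viability with drug at most 40%, in both replicates, limit read from the data, passing the limit was not always enough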). The note with it: CellTiter-Glo, 72 h, at 10 µM; for differential viability (reversal): stronger effect = higher value.
Experiment [7] can be described thus: yeast transport mutant growth inhibition pilot in 384-well plates, post-Golgi transport modulator project (AID 636; in the data active = inhibition above about 31%). As to conditions: absorbance 615 nm, about 18 h, stronger effect = higher value.
Experiment [8] can be described thus: growth suppression of yeast trafficking mutant, preliminary HTS, modulators of trafficking downstream of Golgi apparatus project, 1536-format plate, OD 615 nm (AID 637; in the data active = inhibition above about 30%). The note with it: yeast transport mutant growth, absorbance 615 nm, 18 h; stronger effect = higher value.
[9] abbreviates: H69AR cells + 2 uM doxorubicin, measured here: viability with 2 uM doxorubicin, stronger effect = lower value.
The mark [10] stands for this setting: H69AR cells, compound alone cytotoxicity.

Calls of active or inactive are those of the source.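 Rule for the calls, unless noted: active = viability at or below 30% in both replicate assays; inconclusive = viability at or below 30% in just one of the two assays; inactive = the rest.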

As a reminder, the viability is a read-out of living cells in per cent, often relative to untreated cells. What is called inhibition is the drop in the measured response relative to a control, in per cent. With `CN(C1CCCCC1)S(=O)(=O)c1ccc(NC(=O)c2ccco2)cc1`, the viability in experiment [1] was 91.5%; in experiment [3] it was 91.5% (inactive); in experiment [4], 80.4% (inactive); in experiment [5], 99.3% (inactive); in experiment [6] (setting [9]) it was 95.1%; in experiment [6] (setting [10]), 99.3%. The Her2 level in experiment [2] is 91.5% (inactive). Also, the differential viability (reversal) in experiment [6] (H69AR cells + 2 uM doxorubicin) was 4.14% (inactive). Also, the inhibition in experiment [7] was -5.26% (inactive); in experiment [8] it was -0.67% (inactive).

In the case of `CC(=O)CCc1c(C)[nH]c2ccccc2c1=O`, the viability in experiment [1] is 88.5%; in experiment [3], 88.5% (inactive); in experiment [4], 99.1% (inactive); in experiment [5], 93.2% (inactive); in experiment [6] (setting [9]), 93%; in experiment [6] (setting [10]) it was 93.2%. The Her2 level in experiment [2] was 118% (inactive). Further, the differential viability (reversal) in experiment [6] (H69AR cells + 2 uM doxorubicin) is 0.225% (inactive). Moreover, the inhibition was 5.84% (inactive) in experiment [7] and 13.1% (inactive) in experiment [8].

`CC1(C)C(=O)Nc2ccccc2N1C(=O)COC(=O)Cn1cnc2ccccc2c1=O`: the viability in experiment [1] is 110%; in experiment [3], 110% (inactive); in experiment [4], 110% (inactive); in experiment [5], 96.3% (inactive); in experiment [6] (setting [9]), 94.5%; in experiment [6] (setting [10]), 96.3%. Also, the Her2 level in experiment [2] is 112% (inactive). Also, the differential viability (reversal) in experiment [6] (H69AR cells + 2 uM doxorubicin) was 1.74% (inactive). Further, the values for the inhibition in experiment [7] and in experiment [8] were -3.55% (inactive) and -5.5% (inactive), respectively.

Turning to `Cc1nc(SCCC(=O)O)c2ccccc2n1`, the viability is 98% in experiment [1]; 98% (inactive) in experiment [3]; 88.4% (inactive) in experiment [4]; 85.9% (inactive) in experiment [5]; 84% in experiment [6] (setting [9]); 85.9% in experiment [6] (setting [10]). Moreover, the Her2 level in experiment [2] was 108% (inactive). The differential viability (reversal) in experiment [6] (H69AR cells + 2 uM doxorubicin) is 1.88% (inactive). Moreover, the results for the inhibition in experiment [7] and in experiment [8] were -0.26% (inactive) and -0.5% (inactive), respectively.

For `CN=C(Nc1cc(C)nn1-c1ccccc1)c1ccccc1`, the viability in experiment [1] was 93%; in experiment [3] it was 93% (inactive); in experiment [4], 86.6% (inactive); in experiment [5], 93.6% (inactive); in experiment [6] (setting [9]), 97.2%; in experiment [6] (setting [10]) it was 93.6%. Moreover, the Her2 level in experiment [2] is 95.5% (inactive). Also, in experiment [6] (H69AR cells + 2 uM doxorubicin), the differential viability (reversal) is -3.59% (inactive). For the same compound, the inhibition in experiment [7] is -2% (inactive); in experiment [8], -3.55% (inactive).

Regarding `Cc1ccc(S(=O)(=O)N2CCN(S(C)(=O)=O)C2c2ccccc2)cc1` (stereo not given), the viability in experiment [1] was 82%; in experiment [3], 82% (inactive); in experiment [4], 103% (inactive); in experiment [5], 94.4% (inactive); in experiment [6] (setting [9]), 106%; in experiment [6] (setting [10]) it was 94.4%. Besides, in experiment [2], the Her2 level was 96% (inactive). Besides, in experiment [6] (H69AR cells + 2 uM doxorubicin), the differential viability (reversal) is -12% (inactive). The values for the inhibition in experiment [7] and in experiment [8] were 0.13% (inactive) and 0% (inactive), respectively.

Consider `COc1ccc(CN2CC(C(=O)NCc3ccccn3)CC2=O)cc1` (stereo not given), for which the viability is 92.5% in experiment [1]; 92.5% (inactive) in experiment [3]; 101% (inactive) in experiment [4]; 105% (inactive) in experiment [5]; 95.1% in experiment [6] (setting [9]); 105% in experiment [6] (setting [10]). The Her2 level in experiment [2] was 104% (inactive). For the same compound, in experiment [6] (H69AR cells + 2 uM doxorubicin), the differential viability (reversal) is 9.59% (inactive). The values for the inhibition in experiment [7] and in experiment [8] were -5% (inactive) and -4.03% (inactive), respectively.

Regarding `O=C(COc1ccc(Cl)cc1)Nc1nc(-c2cccs2)cs1`, the viability is 96% in experiment [1]; 96% (inactive) in experiment [3]; 79.9% (inactive) in experiment [4]; 77.5% (inactive) in experiment [5]; 84.6% in experiment [6] (setting [9]); 77.5% in experiment [6] (setting [10]). Further, the Her2 level in experiment [2] was 74.5% (inactive). The differential viability (reversal) in experiment [6] (H69AR cells + 2 uM doxorubicin) was -7.15% (inactive). Also, the inhibition is 3.55% (inactive) in experiment [7] and 0.18% (inactive) in experiment [8].

Take `CC1=C(C(=O)Nc2ccccc2)C(c2cccs2)C(C#N)=C(SCC#N)N1` (stereo not given): the viability in experiment [1] was 104%; in experiment [3], 104% (inactive); in experiment [4] it was 64% (inactive); in experiment [5], 82.8% (inactive); in experiment [6] (setting [9]) it was 96.2%; in experiment [6] (setting [10]) it was 82.8%. Besides, the Her2 level in experiment [2] is 96.5% (inactive). Also, the differential viability (reversal) in experiment [6] (H69AR cells + 2 uM doxorubicin) was -13.4% (inactive). The inhibition in experiment [7] is -0.4% (inactive); in experiment [8], 19.2% (inactive).

Regarding `Cc1ccc(S(=O)(=O)NCCN2CCOCC2)cc1C`, the viability is 88.5% in experiment [1]; 88.5% (inactive) in experiment [3]; 91.7% (inactive) in experiment [4]; 86.1% (inactive) in experiment [5]; 91.3% in experiment [6] (setting [9]); 86.1% in experiment [6] (setting [10]). In experiment [2], the Her2 level was 93% (inactive). Also, in experiment [6] (H69AR cells + 2 uM doxorubicin), the differential viability (reversal) is -5.21% (inactive). For the same compound, the values for the inhibition in experiment [7] and in experiment [8] were -0.52% (inactive) and -1.11% (inactive), respectively.

`CC(C)(C)C(=O)N=C1SC2CS(=O)(=O)CC2N1c1ccc2c(c1)OCO2` (stereo not given): the viability in experiment [1] is 88%; in experiment [3], 88% (inactive); in experiment [4] it was 104% (inactive); in experiment [5], 106% (inactive); in experiment [6] (setting [9]), 95.7%; in experiment [6] (setting [10]), 106%. In experiment [2], the Her2 level is 110% (inactive). For the same compound, the differential viability (reversal) in experiment [6] (H69AR cells + 2 uM doxorubicin) is 10.5% (inactive). Also, the inhibition in experiment [7] is 0.79% (inactive); in experiment [8] it was -7.82% (inactive).

In the case of `Cc1nnc(SCC(=O)NCCN2C(=O)CSC2=O)s1`, the viability in experiment [1] is 96.5%; in experiment [3] it was 96.5% (inactive); in experiment [4], 114% (inactive); in experiment [5] it was 98.3% (inactive); in experiment [6] (setting [9]) it was 100%; in experiment [6] (setting [10]), 98.3%. Besides, the Her2 level in experiment [2] was 102% (inactive). Besides, the differential viability (reversal) in experiment [6] (H69AR cells + 2 uM doxorubicin) was -1.88% (inactive). The values for the inhibition in experiment [7] and in experiment [8] were -3.24% (inactive) and 0.63% (inactive), respectively.

On to `CCOC(=O)CSc1nc2c(c(-c3ccc(C)o3)c1C#N)CCCC2`, for which the viability in experiment [1] was 89.5%; in experiment [3] it was 89.5% (inactive); in experiment [4] it was 65.8% (inactive); in experiment [5], 73.8% (inactive); in experiment [6] (setting [9]) it was 67%; in experiment [6] (setting [10]) it was 73.8%. The Her2 level in experiment [2] is 88.5% (inactive). Moreover, the differential viability (reversal) in experiment [6] (H69AR cells + 2 uM doxorubicin) is 6.76% (inactive). Moreover, the inhibition in experiment [7] is 0.26% (inactive); in experiment [8] it was -2.46% (inactive).

As for `CCOc1ccccc1NC(=O)C1CCCN(C(=O)NCc2ccccc2)C1` (stereo not given), the viability is 102% in experiment [1]; 102% (inactive) in experiment [3]; 96.8% (inactive) in experiment [4]; 100% (inactive) in experiment [5]; 96.6% in experiment [6] (setting [9]); 100% in experiment [6] (setting [10]). For the same compound, in experiment [2], the Her2 level is 89.5% (inactive). For the same compound, in experiment [6] (H69AR cells + 2 uM doxorubicin), the differential viability (reversal) is 3.45% (inactive). Besides, the inhibition in experiment [7] was -2.13% (inactive); in experiment [8], 4.26% (inactive).

In the case of `CN(C)S(=O)(=O)c1ccc(C(=O)NCc2cccs2)cc1`, the viability in experiment [1] was 82%; in experiment [3] it was 82% (inactive); in experiment [4], 101% (inactive); in experiment [5], 101% (inactive); in experiment [6] (setting [9]) it was 92.8%; in experiment [6] (setting [10]), 101%. For the same compound, the Her2 level in experiment [2] is 87% (inactive). The differential viability (reversal) in experiment [6] (H69AR cells + 2 uM doxorubicin) was 8.48% (inactive). Besides, the figures for the inhibition in experiment [7] and in experiment [8] were -4.05% (inactive) and 3.81% (inactive), respectively.

With `O=c1oc2ccccc2c2c1ncn2-c1ccccc1`, the viability in experiment [1] was 100%; in experiment [3], 100% (inactive); in experiment [4], 90.4% (inactive); in experiment [5], 89.1% (inactive); in experiment [6] (setting [9]) it was 97.7%; in experiment [6] (setting [10]), 89.1%. In addition, in experiment [2], the Her2 level was 96% (inactive). Also, the differential viability (reversal) in experiment [6] (H69AR cells + 2 uM doxorubicin) is -8.58% (inactive). Further, the inhibition is 0.52% (inactive) in experiment [7] and -2.13% (inactive) in experiment [8].

The record behind these values is PubChem BioAssay.
